High-throughput results from PubChem.
The list is not random: actives were taken first. Their share in the collection is about 2.9%.
E-sel inducer: induces E-selectin expression in human endothelial cells | P16581 | HUVEC E-selectin immunofluorescence imaging; normalized: neutral wells 0, TNF-alpha wells 100 | activation, % at 7.58 µM | actives 0.37% (n = 260,000) | AID 686992;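 active = mean E-selectin-positive cell signal at least 10% of the positive control, reached in at least 60% of replicates, without over 20% cell loss; inconclusive = no rule given, readout overlaps actives, possibly toxicity-flagged; inactive = the rest, including those meeting only one limit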
Target sequence (P16581 whole entry, looked up): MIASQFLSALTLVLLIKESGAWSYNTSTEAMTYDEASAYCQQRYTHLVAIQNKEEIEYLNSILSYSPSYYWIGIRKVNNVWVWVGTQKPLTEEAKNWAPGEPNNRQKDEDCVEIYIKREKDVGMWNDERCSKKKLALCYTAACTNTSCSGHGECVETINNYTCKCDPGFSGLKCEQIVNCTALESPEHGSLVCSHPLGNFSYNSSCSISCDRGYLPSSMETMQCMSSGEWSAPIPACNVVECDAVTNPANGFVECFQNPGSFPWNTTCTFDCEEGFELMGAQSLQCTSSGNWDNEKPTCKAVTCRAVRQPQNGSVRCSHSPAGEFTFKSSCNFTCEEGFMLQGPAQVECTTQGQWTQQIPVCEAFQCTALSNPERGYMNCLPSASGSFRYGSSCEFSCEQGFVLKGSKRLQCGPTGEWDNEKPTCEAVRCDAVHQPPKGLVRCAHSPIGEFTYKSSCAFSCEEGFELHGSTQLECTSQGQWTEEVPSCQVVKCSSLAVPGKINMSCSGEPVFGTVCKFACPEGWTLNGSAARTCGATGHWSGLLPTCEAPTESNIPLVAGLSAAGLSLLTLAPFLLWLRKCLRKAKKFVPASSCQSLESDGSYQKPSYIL
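material = human umbilical vein endothelial cells (HUVEC), E-selectin induction | quantity = 3,000 cells/well | medium = EGM-2 growth medium on 0.1% gelatin-coated wells | technique = immunofluorescence imaging | read-out basis = % PE-positive cells | control set = TNF-alpha positive control, DMSO neutral control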
SIRT5 inh: sirtuin-5 (human) deacylase inhibition | Q9NXA8 | Purified SirT5, succinyl-peptide AMC, trypsin-coupled fluorescence | inhibition, % at 15 µM | actives 1.1% (n = 330,000) | AID 652115; in the data active = inhibition above about 15%; inconclusive = no clear call, values can overlap the other calls
DENV2 CPE: inhibitors of DENV2 cytopathic effect; DENV2-infected cells, cytopathic effect rescue, plate reader; CPE inhibition, % at 9.99 µM; actives 1.7% (n = 350,000); in the data active = CPE inhibition above about 20%, passing the limit was not always enough; inconclusive = no clear call, values can overlap the other calls; tested in BHK-21 cells
Numbers stand for hits; . = inactive; ? = inconclusive; / = no result shown; ! = a repeat was not active.

SMILES | E-sel inducer | SIRT5 inh | DENV2 CPE
CC(=O)Nc1sc(N)nc1-c1ccccc1 | . | / | .
Cc1oc(C(C)(C)C)cc1C(=O)NCC(=O)NCC(=O)O | / | . | .
CCC(=O)Nc1ccc2c(c1)C(=O)N(C)C[C@@H](OC)[C@@H](C)CN(C(=O)c1cnccn1)[C@@H](C)CO2 | . | . | 29
CN1CCN(CCCNC(=O)c2ccc(Cn3c(=S)[nH]c4ccc(Br)cc4c3=O)cc2)CC1 | . | . | .
CNC[C@H]1Oc2ccc(NS(=O)(=O)c3ccc(C)cc3)cc2CC(=O)N([C@H](C)CO)C[C@@H]1C | . | . | .
N#C[C@H]1N[C@H](CO)[C@@H]1c1ccc(C#CC2CCCC2)cc1 | . | . | .
COc1cccc(-c2ccc([C@H]3[C@@H](CO)N4CCCCN(Cc5cncnc5)C[C@@H]34)cc2)c1 | . | / | /
O=C(CN1CCOCC1)N1CCCCN2[C@H](CO)[C@@H](c3ccc(-c4ccccc4)cc3)[C@@H]2C1 | . | . | .
O=C(Nc1ccc2c(c1)OCO2)N[C@H]1CC[C@@H](CCNC(=O)C2CCCC2)O[C@H]1CO | . | . | .
CC(C)NC(=O)N(C)C[C@H]1Oc2ccc(NC(=O)CCC(F)(F)F)cc2C(=O)N([C@H](C)CO)C[C@H]1C | . | . | 71
Cc1cccc(C)c1NC(=S)N(CCN(C)C)Cc1cccs1 | / | . | .
CO[C@@H]1CN(C)C(=O)c2ccc(NC(=O)Nc3ccc(C(F)(F)F)cc3)cc2OC[C@@H](C)NC[C@@H]1C | . | / | .
O=c1cc(CSc2nnnn2-c2ccc(O)cc2)nc2sccn12 | . | 38 | .
COc1ccc(S(=O)(=O)N(C)C[C@@H]2Oc3ccc(NC(=O)Cc4ccccc4)cc3C(=O)N([C@@H](C)CO)C[C@H]2C)cc1 | . | . | .
COCC(=O)Nc1ccc2c(c1)OC[C@H](C)N(CC1CCCCC1)C[C@@H](C)[C@H](OC)CN(C)C2=O | . | . | .
CC(C)(C)[S@@](=O)N1Cc2cc(C(=O)NCc3ccncc3)nc(-c3cccc(-c4ccncc4)c3)c2[C@H]1CCO | . | . | .
C[C@H](CO)N1C[C@H](C)[C@@H](CN(C)Cc2ccc3c(c2)OCO3)Oc2ccc(NC(=O)Cc3cn(C)c4ccccc34)cc2CC1=O | / | . | .
CCCCN1C(=O)C(CC(=O)NC2CCCC2)CC(C(=O)N(CC)CC)=C1C (configuration not stated) | . | . | .
O=S(=O)(c1ccccc1)N1CCN(c2ccnc3cc(Cl)ccc23)CC1 | . | . | .
C[C@H]1CN([C@@H](C)CO)C(=O)Cc2cc(NS(=O)(=O)c3ccccc3)ccc2O[C@@H]1CN(C)C(=O)Nc1ccccc1 | . | . | 23.2
Cc1noc(NS(=O)(=O)c2ccc(NC(=O)/C=C/c3ccc(Br)cc3)cc2)c1C | . | . | .
CN1CCN(C(=O)C[C@@H]2CC[C@@H]3[C@H](COC[C@H](O)CN3Cc3ccc4c(c3)OCO4)O2)CC1 | . | . | .
O=C(COC(=O)/C=C/c1cccc(Cl)c1)Nc1c(F)cccc1F | / | / | .
CC(C)CC#Cc1ccc([C@@H]2[C@H](CO)N3CCCCN(S(=O)(=O)Cc4ccccc4)C[C@@H]23)cc1 | . | . | 23
COc1ccc(CN2C[C@@H](O)COC[C@H]3O[C@H](CC(=O)NCc4ccncn4)CC[C@@H]32)cc1 | . | . | .
SMILES | E-sel inducer | SIRT5 inh | DENV2 CPE
COCCNCC(=O)C12CC3CC(CC(C3)C1)C2 | / | 22.9 | .
O=c1[nH]nc(SCc2cc(Cl)ccc2Cl)c(=O)[nH]1 | . | . | .
C[C@@H]1CN([C@H](C)CO)C(=O)Cc2cc(NS(=O)(=O)c3ccccc3)ccc2O[C@@H]1CN(C)Cc1ccc(C(F)(F)F)cc1 | 47 | . | .
COc1ccc(Nc2nc(OC)nc(N3CCOCC3)n2)cc1 | . | . | .
CCCn1nc(C(=O)Nc2ccc3c(c2)OCO3)c2ccccc2c1=O | / | . | .
Cc1ccc(S(=O)(=O)Nc2ccc3c(c2)CC(=O)N([C@@H](C)CO)C[C@H](C)[C@@H](CN(C)C(=O)Nc2cccc4ccccc24)O3)cc1 | . | . | 33
CCCNS(=O)(=O)c1ccc(-n2cnnn2)c(OC)c1 | / | . | .
CCN(CC)C(=O)C1=C(C)N(CCC2=CCCCC2)C(=O)C(CC(=O)NCCc2ccccn2)C1 (configuration not stated) | . | . | .
O=C(CN1CCN(Cc2ccccc2)CC1)N1N=CCC1c1ccccc1 (configuration not stated) | / | . | .
O=C(CN1C(=O)c2ccccc2C1=O)Nc1ccccc1N1CCOCC1 | / | . | .
COc1ccccc1CNC(=O)C(NS(=O)(=O)c1cccc2nsnc12)C(C)C (configuration not stated) | . | 19 | .
O=C(CSc1nnc(NC(=O)c2ccco2)s1)Nc1cccc(F)c1 | . | 22 | .
O=S(=O)(O)c1cccc2cccc(Nc3ccccc3)c12 | . | 57 | .
COc1ccc(N(C(=O)c2snc(C(N)=O)c2N)C(C(=O)NCc2ccc(F)cc2)c2ccc(C)o2)c(OC)c1 (configuration not stated) | . | . | .
CO[C@H]1CN(C)C(=O)c2ccc(NC(=O)Nc3ccc(C(F)(F)F)cc3)cc2OC[C@H](C)NC[C@@H]1C | . | . | 68.2
CC(=O)Nc1ccc(SC(C)C(=O)NC2CCCC2)cc1 (configuration not stated) | . | . | .
CCC(=O)Nc1ccc2c(c1)C(=O)N(C)C[C@@H](OC)[C@@H](C)CN(CCC(F)(F)F)[C@H](C)CO2 | . | 16.4 | .
Cc1ccccc1C(=O)NC(CC(C)C)C(=O)NCC(C)(C)N1CCOCC1 (configuration not stated) | / | . | .
CCCCn1nc(C(=O)Nc2ccc(-n3cnnn3)cc2)c2ccccc2c1=O | . | . | 57.3
C[C@H]1CN([C@@H](C)CO)C(=O)c2cc(NC(=O)CCC(F)(F)F)ccc2O[C@H]1CN(C)C | / | 17 | ?
C[C@@H]1CN([C@@H](C)CO)C(=O)Cc2cc(NC(=O)c3ccncc3)ccc2O[C@@H]1CN(C)Cc1ccc(C(F)(F)F)cc1 | . | . | 31
O=C(/C=C/c1ccccc1)NCCN1CCOCC1 | . | / | /
CCOc1ccc(C(=O)NCC(=O)N2CCCCCCC2)cc1 | / | . | 22
O=C(CCS(=O)(=O)c1ccccc1)N1CCCc2ccccc21 | . | 17 | .
COc1ccc(C2NC(=O)CCC2[N+](=O)[O-])c(OC)c1 (configuration not stated) | . | . | .
O=[N+]([O-])c1ccc(S(=O)(=O)N/N=C/c2ccc3c(c2)OCO3)cc1 | . | . | .
C[C@H]1CN([C@@H](C)CO)C(=O)c2cc(NC(=O)NC3CCCCC3)ccc2O[C@@H]1CN(C)Cc1ccc(C(=O)O)cc1 | . | . | .
O=C(CCN1CCCCC1)N[C@H]1CC[C@H](CC(=O)N2CCC(Cc3ccccc3)CC2)O[C@@H]1CO | . | 39 | ?
